Compound activity: PubChem BioAssay, Broad Institute
Shown is part of a subset that was picked to be rich in hits.
GASC1 inh = inhibitors of GASC-1 (KDM4C) histone demethylase, primary screen, biochemical, single concentration HTS; Lysine-specific demethylase 4C (Homo sapiens), Q9H3R0; GST-KDM4C 2-372, H3K9me3 peptide, LANCE TR-FRET; inhibition, % at 12.5 µM; actives 0.15% (n = 96,000);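 active = mean replicate inhibition above about 25%, with at least 55% of replicates also reaching it, limit read from the data, passing the limit was not always enough; inconclusive = only one of those two conditions met; inactive = neither condition met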
Target sequence (Q9H3R0 2-372 limits assumed): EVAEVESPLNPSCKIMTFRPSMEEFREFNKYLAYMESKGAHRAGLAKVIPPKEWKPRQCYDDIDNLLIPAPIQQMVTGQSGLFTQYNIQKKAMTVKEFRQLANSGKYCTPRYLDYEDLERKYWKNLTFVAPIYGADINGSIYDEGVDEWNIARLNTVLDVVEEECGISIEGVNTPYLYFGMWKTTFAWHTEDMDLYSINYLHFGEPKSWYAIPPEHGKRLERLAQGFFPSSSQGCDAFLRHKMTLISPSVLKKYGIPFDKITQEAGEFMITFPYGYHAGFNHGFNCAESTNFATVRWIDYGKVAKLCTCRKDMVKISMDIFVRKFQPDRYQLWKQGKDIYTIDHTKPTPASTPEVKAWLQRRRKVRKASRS
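Material: N-terminal GST-fused human GASC-1 (KDM4C) fragment, residues 2-372. Input: 10 nM enzyme. Incubation: enzyme reaction 30 min, then detection 60 min, both room temperature. Doses: one test concentration per compound. Read-out basis: inhibition from TR-FRET ratio decrease. Detection: LANCE TR-FRET, excitation 340 nm, emissions 618 and 671 nm.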
T cruzi growth-1 = T. cruzi intracellular proliferation inhibitors, primary screen, cell-based, beta-gal Tulahuen parasites, NIH3T3 host, luminescence; T. cruzi beta-gal in NIH3T3, GalScreen luminescence, 90 h; actives 5.9% (n = 77,000); inhibition, % at 8.34 µM;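 active = mean inhibition above about 93%, with at least 55% of replicates each passing it, limit read from the data, passing the limit was not always enough; inconclusive = only one of those two conditions holds; inactive = neither condition holds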
IDH1 mut inh = inhibitors of IDH1 R132H reductase, primary screen, biochemical, plate reader, single point; diaphorase/resazurin fluorescence, 60 min; actives 0.18% (n = 70,000); Isocitrate dehydrogenase [NADP] cytoplasmic (Homo sapiens), O75874; inhibition, % at 10 µM; AID 624101, 2012; in the data active = inhibition above about 34%; inconclusive = no clear call, values can overlap the other calls; inactive = below about 11%
T cruzi growth-2 = T. cruzi intracellular proliferation inhibitors, confirmation, cell-based, NIH3T3 host, beta-gal parasite, luminescence, cherry-pick | actives 72% (n = 5,600) | inhibition, % at 8.35 µM | T. cruzi beta-gal in NIH3T3, GalScreen luminescence, 90 h | AID 651739, 2012 | shares compounds with T cruzi growth-1;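 active = mean replicate inhibition above about 95% and at least 55% of replicates individually reaching it, limit read from the data; inconclusive = only one of the two criteria is met; inactive = neither criterion is met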
T cruzi growth-3 = inhibitors of intracellular T. cruzi replication, confirmation, NIH3T3 host cells, beta-gal parasites, cherry-pick, set 2; inhibition, % at 2.09 µM; actives 21% (n = 5,600); T. cruzi beta-gal in NIH3T3, GalScreen luminescence, 90 h; shares compounds with T cruzi growth-1;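 active = mean inhibition above about 95%, with at least 55% of replicates also reaching it, limit read from the data; inconclusive = meets just one of the two conditions; inactive = meets neither condition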
3T3 cytotox = cytotoxicity in mouse NIH/3T3 fibroblasts, confirmation, cytotoxicity control for T. cruzi proliferation inhibitor project, cell-based, cherry-pick, single point; shares compounds with T cruzi growth-1; NIH/3T3 viability, CellTiter-Glo ATP luminescence, 90 h; cytotoxicity (signal decrease), % at 8.35 µM; actives 14% (n = 5,600); AID 651742, 2012;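 active = mean signal decrease across replicates above about 35% based on untreated-well scatter, with enough replicates individually passing, limit read from the data; inconclusive = no rule stated though some were filed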
3T3 cytotox 2 = NIH/3T3 fibroblast cytotoxicity, confirmation, cytotoxicity control, cell-based, cherry-pick, single point, set 2; shares compounds with T cruzi growth-1; NIH/3T3 viability, CellTiter-Glo ATP luminescence, 90 h; inhibition, % at 24.9 µM; actives 56% (n = 5,600);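 active = mean loss of cell viability signal at or above a set limit, and enough replicates individually reaching it; inconclusive = meets only the mean limit or only the replicate share; inactive = meets neither condition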
Of the large screens only hits and unclear results are named; the others gave an inactive call (follow-up assays come after a bar, where shown).

O=C(Nc1ccccc1)N1CCCCN2[C@H](C1)[C@H](c1ccc(C#Cc3ccccc3)cc1)[C@@H]2CO	T cruzi growth-1 106 (no result: IDH1 mut inh) | T cruzi growth-2 104 | T cruzi growth-3 inactive | 3T3 cytotox inactive | 3T3 cytotox 2 39
C[C@@H]1CN([C@H](C)CO)S(=O)(=O)c2ccc(C#CC3CC3)cc2O[C@@H]1CN(C)Cc1ccccc1F	none
COc1ccc(S(=O)(=O)Nc2ccc3c(c2)C(=O)N([C@H](C)CO)C[C@H](C)[C@H](CN(C)C(=O)Nc2ccccc2)OCCCC[C@H](C)O3)cc1	T cruzi growth-1 99 | T cruzi growth-2 108 | T cruzi growth-3 inactive | 3T3 cytotox inactive | 3T3 cytotox 2 inactive
COc1ccc(NC(=O)N2CCCCN3[C@H](CO)[C@@H](c4ccc(C#Cc5ccccc5)cc4)[C@H]3C2)cc1	T cruzi growth-1 107 (no result: GASC1 inh, IDH1 mut inh) | T cruzi growth-2 96 | T cruzi growth-3 104 | 3T3 cytotox 91 | 3T3 cytotox 2 104
C[C@H]1CN([C@@H](C)CO)C(=O)c2cccc(NC(=O)Nc3cccc4ccccc34)c2O[C@@H]1CN(C)C(=O)Nc1ccc(F)cc1	none
CCC(=O)N1CC[C@@H]2[C@@H](CO)N(C)c3ccc(-c4cccc(F)c4)cc3[C@@H]21	none (no result: IDH1 mut inh)
COc1ccc(S(=O)(=O)N(C)C[C@@H]2OCCCC[C@H](C)Oc3ccc(NC(=O)Nc4ccccc4)cc3C(=O)N([C@H](C)CO)C[C@@H]2C)cc1	T cruzi growth-1 110.4 | T cruzi growth-2 106.2 | T cruzi growth-3 inactive | 3T3 cytotox inactive | 3T3 cytotox 2 inactive
Cc1ccc(S(=O)(=O)Nc2ccc3c(c2)C(=O)N([C@H](C)CO)C[C@@H](C)[C@H](CN(C)S(=O)(=O)c2ccc(Cl)cc2)OCCCC[C@@H](C)O3)cc1	none
C[C@@H]1CN([C@H](C)CO)S(=O)(=O)c2ccc(C#CCN(C)C)cc2O[C@@H]1CN(C)C(=O)C1CCC1	none (no result: IDH1 mut inh)
COc1ccccc1NC(=O)N1CC[C@H]2[C@@H]1c1cc(C#Cc3ccc(F)cc3)ccc1N(C)[C@H]2CO	T cruzi growth-1 108 (no result: IDH1 mut inh) | T cruzi growth-2 106 | T cruzi growth-3 116 | 3T3 cytotox inactive | 3T3 cytotox 2 inactive
C[C@@H]1CCCCO[C@@H](CN(C)Cc2ccc(Cl)c(Cl)c2)[C@@H](C)CN([C@H](C)CO)C(=O)c2cc(NC(=O)c3ccccc3)ccc2O1	T cruzi growth-1 96 | T cruzi growth-2 114 | T cruzi growth-3 inactive | 3T3 cytotox inactive | 3T3 cytotox 2 inactive
C[C@@H]1CN([C@@H](C)CO)C(=O)c2cc(C#CC3(O)CCCC3)cnc2O[C@H]1CN(C)C(=O)CN(C)C	none
C[C@@H]1CN([C@H](C)CO)C(=O)c2cc(-c3cccc(C#N)c3)cnc2O[C@H]1CN(C)Cc1ccc(F)cc1	none
Cc1ccc(S(=O)(=O)NCC[C@@H]2CC[C@H](NC(=O)Nc3ccccc3F)[C@@H](CO)O2)cc1	none
CCC(=O)N1CC[C@H]2[C@@H]1c1cc(-c3ccc(OC)cc3)ccc1N(C)[C@H]2CO	T cruzi growth-1 105 (no result: IDH1 mut inh) | T cruzi growth-2 108 | T cruzi growth-3 inactive | 3T3 cytotox inactive | 3T3 cytotox 2 inactive
COc1cccc(S(=O)(=O)Nc2ccc3c(c2)OC[C@H](C)N(Cc2ccccc2F)C[C@H](C)[C@@H](OC)CN(C)C3=O)c1	none (no result: T cruzi growth-1, IDH1 mut inh)
COCC#Cc1ccc2c(c1)O[C@@H](CN(C)S(=O)(=O)c1ccc(OC)cc1)[C@@H](C)CN([C@@H](C)CO)S2(=O)=O	none (no result: T cruzi growth-1)
Cc1noc(C)c1S(=O)(=O)Nc1cccc2c1O[C@@H](CN(C)C(=O)NC(C)C)[C@@H](C)CN([C@H](C)CO)C2=O	none (no result: IDH1 mut inh)
CCC(=O)Nc1ccc2c(c1)OC[C@@H](C)N(Cc1ccccc1C(=O)O)C[C@H](C)[C@@H](OC)CN(C)C2=O	none
C[C@H]1CN([C@@H](C)CO)C(=O)c2cc(-c3ccccc3)cnc2O[C@@H]1CN(C)C(=O)Nc1ccccc1F	none (no result: GASC1 inh, IDH1 mut inh)
CC(=O)N1CCCCN2[C@@H](CO)[C@H](c3ccc(-c4ccccc4)cc3)[C@@H]2C1	T cruzi growth-1 104 (no result: IDH1 mut inh) | T cruzi growth-2 inactive | T cruzi growth-3 inactive | 3T3 cytotox inactive | 3T3 cytotox 2 42
CCCN1C[C@H](C)[C@H](OC)CN(C)C(=O)c2ccc(NC(=O)c3cccc(F)c3)cc2OC[C@H]1C	none
C[C@@H]1CN([C@@H](C)CO)S(=O)(=O)c2ccc(C3=CCCC3)cc2O[C@H]1CN(C)Cc1ccccc1	none
COc1ccc(S(=O)(=O)Nc2ccc3c(c2)C(=O)N([C@@H](C)CO)C[C@H](C)[C@@H](CN(C)C(=O)Nc2ccc(C(F)(F)F)cc2)OCCCC[C@@H](C)O3)cc1	none
CNCCNS(=O)(=O)c1cccc2cnccc12	none (no result: GASC1 inh, T cruzi growth-1)
CN(C)CC(=O)N[C@H]1C=C[C@H](CC(=O)NCc2ccccc2F)O[C@@H]1CO	none
Cc1noc(C)c1S(=O)(=O)N(C)C[C@H]1OCCCC[C@@H](C)Oc2ccc(NS(=O)(=O)c3ccc(F)cc3)cc2C(=O)N([C@@H](C)CO)C[C@H]1C	T cruzi growth-1 97 (no result: IDH1 mut inh) | T cruzi growth-2 103 | T cruzi growth-3 inactive | 3T3 cytotox inactive | 3T3 cytotox 2 inactive
CCCC#Cc1ccc2c(c1)O[C@H](CN(C)S(=O)(=O)c1cccc(OC)c1)[C@H](C)CN([C@H](C)CO)S2(=O)=O	T cruzi growth-1 120.7 | T cruzi growth-2 103.5 | T cruzi growth-3 98.3 | 3T3 cytotox inactive | 3T3 cytotox 2 24.9
CO[C@H](CN(C)S(=O)(=O)c1cccc(Cl)c1)[C@@H](C)CN([C@@H](C)CO)S(=O)(=O)c1ccc(Cl)cc1	none
C[C@H](CO)N1C[C@H](C)[C@H](CN(C)Cc2ccc3cccnc3c2)OCc2cnnn2CCCC1=O	T cruzi growth-1 111 | T cruzi growth-2 inactive | T cruzi growth-3 inactive | 3T3 cytotox inactive | 3T3 cytotox 2 inactive
